“Also recorded” adds a separate entry of the source. Structures can show the parent of a compound that is named as a salt. Bridge positions count the residues as written; N and C are the ends. Ends that are not written are not given here.
Columns and labels:
[1] = tested on: HEK-PR1 cells; assay: cAMP production measured by RIA; type: cell-based, human; conditions: for Δ cAMP Maximal response: identical conditions to Ca^2+ assay (with CCh); for EC50: read-out: Δ cAMP EC50
[2] = tested on: HEK-PR1 cells; assay: Potentiation of CCh-evoked Ca^2+ signals in cell populations; type: cell-based, human; conditions: for Δ [Ca^2+]i Maximal increase: potentiation of CCh-evoked Ca^2+ signal, 30-s stimulation; for potentiation of CCh-evoked Ca^2+ signals: qualitative; for effect of stimulus alone on [Ca^2+]i / Ca^2+ release (absence of CCh): somatostatin 1 μM; for effect on CCh-evoked Ca^2+ signals: 30 mM; for increase in the sensitivity to CCh: PTH 100 nM 1 min, 8-Br-cAMP 10 mM 20 min
[3] = tested on: HEK-PR1 cells; assay: Single cell imaging of [Ca^2+]i; type: cell-based, human; conditions: single cell analyses
[4] = tested on: IP3R; assay: IP3-evoked Ca^2+ release from permeabilized cells
[5] = tested on: PKA; conditions: ref He et al., 2003; cited from earlier work
[6] = tested on: HEK-PR1 cells; conditions: <100 μM; ref Short and Taylor, 2000; Tovey et al., 2003; cited from earlier work
[7] = tested on: HEK-PR1 cells; assay: Protein phosphorylation by Western blot with AbP; type: cell-based, human; conditions: H89 10 μM for 20 min
In short: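 Cells treated with 8-Br-cAMP (10 mM, 20 min), FK (100 μM, 30 s) or PTH (100 nM, 30 s), alone or after H89 (10 μM, 20 min) or st-ht31 (100 μM, 30 min). Lysed at 4°C in Triton X-100 buffer, pH 7.4, with NaF, pyrophosphate and vanadate. Blots probed with anti-phospho Ser/Thr antibody. For IP3R, the immunoprecipitated receptor signal was normalised to IP3R3 and expressed relative to unstimulated cells (n = 3–4).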

[8] = Homo sapiens, read-out: Δ [Ca^2+]i EC50

CC(C)NCC(O)c1ccc(O)c(O)c1 (racemic) [Isoproterenol, (±)-isoproterenol hydrochloride]
Δ cAMP Maximal response ([1]; 30-s stimulation): 91 ± 15 fmol/sample
EC50 ([1]; Homo sapiens): 113 ± 43 nM
EC50 [2, 8]: 90 ± 24 nM
Δ [Ca^2+]i Maximal increase [2]: 30 ± 6 nM
potentiation of CCh-evoked Ca^2+ signals [2]: potentiated CCh-evoked Ca^2+ signals
effect of stimulus alone on [Ca^2+]i / Ca^2+ release (absence of CCh) [2]: no significant effect
cells that responded to CCh in which the Ca^2+ signal was potentiated [3]: 80 ± 4%

C=C[C@@]1(C)CC(=O)[C@@H]2[C@@]3(C)CCCC(C)(C)[C@@H]3[C@H](O)[C@H](OC(C)=O)[C@@]2(C)O1 [1,9-dideoxyforskolin]
effect on [Ca^2+]i either alone or with CCh ([2]; 100 μM, unpublished data): no effect

CO[C@H]1C2OP(=O)(O)OC[C@H]2O[C@H]1n1c(Br)nc2c(N)ncnc21 (stereo partly shown) [8-Br-2′-O-methyladenosine-3′,5′-cAMP]
effect on CCh-evoked Ca^2+ signals ([2]; intact cells): no effect

Nc1ncnc2c1nc(Br)n2[C@@H]1O[C@@H]2COP(=O)(O)O[C@H]2[C@H]1O [8-Br-cAMP]
EC50 ([4]; read-out: EC50 for potentiation of IP3-evoked Ca^2+ release, permeabilized cells): 324000 ± 45000 nM
effect on CCh-evoked Ca^2+ signals ([2]; intact cells): similarly potentiated
increase in the sensitivity to CCh ([2]; intact cells): three- to fourfold
EC50 ([2]; read-out: EC50 for potentiation of CCh-evoked Ca^2+ signals, intact cells, 1 mM CCh, 20-min preincubation): 870000 ± 370000 nM
concentrations that activate PKA [5]: < 100 µM
potentiation of Ca^2+ signals at low concentrations [6]: did not significantly potentiate

Nc1nc2c(nc(Br)n2[C@@H]2O[C@@H]3COP(=O)(O)O[C@H]3[C@H]2O)c(=O)[nH]1 [8-Br-cGMP]
effect on CCh-evoked Ca^2+ signals ([2]; intact cells): ineffective

C[N+](C)(C)CCOC(N)=O [CCh, Carbachol]
cells that responded to CCh [3]: 98 ± 1%

C=C[C@@]1(C)CC(=O)[C@]2(O)[C@@]3(C)[C@@H](O)CCC(C)(C)[C@@H]3[C@H](O)[C@H](OC(C)=O)[C@@]2(C)O1 [FK, forskolin]
Δ cAMP Maximal response ([1]; 30-s stimulation): 236 ± 29 fmol/sample
EC50 ([1]; Homo sapiens): 3300 ± 400 nM
EC50 [2, 8]: 8700 ± 2000 nM
Δ [Ca^2+]i Maximal increase [2]: 55 ± 5 nM
potentiation of CCh-evoked Ca^2+ signals [2]: So too did
effect of stimulus alone on [Ca^2+]i / Ca^2+ release (absence of CCh) [2]: no significant effect
cells that responded to CCh in which the Ca^2+ signal was potentiated [3]: 95 ± 3%

Cl.Cl.O=S(=O)(NCCNC/C=C/c1ccc(Br)cc1)c1cccc2cnccc12 [H89, H89 dihydrochloride]
effect of inhibition of PKA on responses of intact cells to 8-Br-cAMP ([2]; 10 μM H89, unpublished data): unaffected
effect of H89 on sensitivity to isoproterenol ([2]; by competing for occupancy of β-adrenoceptors (Fig. S2 E)): decreased the sensitivity to isoproterenol
effect on phosphorylation of proteins stimulated by PTH, FK and 8-Br-cAMP [7]: prevented

CC(C)Cn1c(=O)n(C)c(=O)c2[nH]cnc21 [IBMX, 3-isobutyl-1-methylxanthine]
effect of PDE inhibition on potentiated Ca^2+ signals ([2]; IBMX 1 mM for 20 min): slight inhibition

CCCCC[C@H](O)/C=C/[C@H]1[C@H](O)CC(=O)[C@@H]1CCCCCCC(=O)O [PGE1, Prostaglandin E1]
potentiation of CCh-evoked Ca^2+ signals [2]: potentiated CCh-evoked Ca^2+ signals

Nc1ncnc2c1ncn2[C@@H]1O[C@@H]2COP(=O)(O)O[C@H]2[C@H]1O [cAMP, cyclic adenosine monophosphate]
increase in sensitivity of IP3-evoked Ca^2+ release ([4]; permeabilized HEK cells, high concentrations of cAMP): ~4.5 fold
affinity of IP3R site for cAMP relative to that of PKA or CNGC ([4]; ref Wong and Scott, 2004 for PKA or CNGC): ~20,000 times lower

human PTH(1–34)
Δ cAMP Maximal response ([1]; 30-s stimulation): 6,662 ± 1232 fmol/sample
EC50 ([1]; 30-s stimulation, with CCh): 29 ± 7 nM
increase in the sensitivity to CCh ([2]; intact cells): three- to fourfold
Δ [Ca^2+]i Maximal increase [2]: 101 ± 14 nM
EC50 ([2]; read-out: EC50 for PTH-mediated Ca^2+ signaling, after loss of AC6 (siRNA)): 54 ± 5 nM
EC50 ([2]; read-out: EC50 for PTH-mediated Ca^2+ signaling, before loss of AC6): 63 ± 3 nM
effect of stimulus alone on [Ca^2+]i / Ca^2+ release (absence of CCh) [2]: does not alone cause Ca^2+ release; also recorded: no significant effect
cells that responded to CCh in which the Ca^2+ signal was potentiated [3]: 99 ± 1%

somatostatin (AGCKNFFWKTFTSC; disulfide 3-14 (inferred); ends not checked; UniProt P61278 103-116, looked up)
effect of stimulus alone on [Ca^2+]i / Ca^2+ release (absence of CCh) [2]: nor does
